In ChEMBL document CHEMBL4406918, “Inhibitory Effects of Multivalent Polypeptides on the Proliferation and Metastasis of Breast Cancer Cells” (ACS Med Chem Lett, 2019):
Activity calls are given as the source filed them. The calls are words filed in the database; no cut-off is given here. Where a SMILES comes first, the peptide text is derived from it.

Columns and labels:
4T1 [1] = assay: Antiproliferative activity against mouse 4T1 cells assessed as cell death at 0.2 mM incubated for 24 hrs by MTT assay relative to control; format: functional
Summary of the method: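 Mouse 4T1 breast cancer cells exposed for 24 h (doses include 0.1 and 0.2 mM), then read by MTT for viability or cell death. Mean ± SD, n = 6.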

4T1 [2] = assay: Induction of apoptosis in mouse 4T1 cells assessed as late apoptotic cells at 0.4 mM incubated for 24 hrs by Annexin V-FITC/PI based FACS analysis (reference value: 6.62%); format: functional
4T1 [3] = assay: Antitumour activity against mouse 4T1 cells xenografted in BALB/c mouse assessed as reduction in number of lung tumor metastatic nodules at 10 mg/kg administered intratumorally and measured after 24 days by H and E staining based inverted optical microscopic method; format: functional, organism-based
Summary of the method: (§1)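 After 6 doses of 10 mg/kg to 4T1 tumour-bearing BALB/c mice (saline control), lungs were photographed whole and examined histopathologically for the number and size of metastatic nodules.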

4T1 [4] = assay: Induction of cell cycle arrest in mouse 4T1 cells assessed as accumulation at S phase at 0.4 mM incubated for 24 hrs by PI staining based flow cytometric analysis (Rvb =42.35%); format: functional
4T1 [5] = assay: Antiproliferative activity against mouse 4T1 cells at 0.1 mM incubated for 24 hrs by MTT assay; format: functional, cell-based
4T1 [6] = assay: Induction of cell cycle arrest in mouse 4T1 cells assessed as accumulation at G2/M phase at 0.4 mM incubated for 24 hrs by PI staining based flow cytometric analysis (reference value: 19.82%); format: functional
[7] = Stability in fetal bovine serum assessed as drug degradation measured for 4 hrs by RP-HPLC analysis; format: ADME, cell-free, Bos taurus; conditions: cattle, read-out: Drug degradation
Summary of the method: (§2)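 Peptides incubated in serum for up to 12 h. Degradation is followed as the percentage of intact YSL remaining at time points including 4 and 12 h.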

[8] = Toxicity in BALB/c mouse xenografted with mouse 4T1 cells assessed as change in blood urea nitrogen level at 10 mg/kg administered intratumorally and measured after 24 days; format: organism-based; conditions: in vivo, other, 576 h
Erythrocyte = assay: Hemolytic activity in BALB/c mouse RBC at 3.2 mM incubated for 2 hrs by UV-Vis spectrophotometric analysis; format: ADME, cell-based; conditions: 3200 µM
Summary of the method: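 Hemolysis assay on red blood cells with dendrimers up to 3.2 mM. Result is expressed as hemolysis rate, with under 5% taken as acceptable.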

4T1 [9] = assay: Induction of apoptosis in mouse 4T1 cells assessed as early apoptotic cells at 0.4 mM incubated for 24 hrs by Annexin V-FITC/PI based FACS analysis (reference value: 0.76%); format: functional
4T1 [10] = assay: Induction of apoptosis in mouse 4T1 cells at 0.8 mM incubated for 24 hrs by PI staining based inverted microscopic method; format: functional, cell-based
Summary of the method: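 Live–dead staining of 4T1 cells after 24 h exposure, with PI uptake imaged microscopically. A higher 0.8 mM dose was also tested.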

4T1 [11] = assay: Antitumour activity against mouse 4T1 cells xenografted in BALB/c mouse assessed as increase in damage of tumor tissue at 10 mg/kg administered intratumorally and measured after 24 days by H and E staining based inverted optical microscopic method; format: functional, organism-based
Summary of the method: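 Tumours from 4T1-bearing BALB/c mice given 6 doses of 10 mg/kg (saline control) were sectioned and stained with H&E, plus CD31, Ki-67 and TUNEL.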

[12] = Toxicity in BALB/c mouse xenografted with mouse 4T1 cells assessed as induction of morphological lesions in spleen at 10 mg/kg administered intratumorally and measured after 24 days by H and E staining based inverted optical microscopic method; format: organism-based; conditions: in vivo, other, 576 h
4T1 [13] = assay: Antiinvasive activity in mouse 4T1 cells assessed as inhibition of cell invasion at 0.2 mM incubated for 24 hrs by crystal violet staining based matrigel invasion assay relative to control; format: functional; conditions: 4T1, 24 h
Summary of the method: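 4T1 cells, Matrigel-coated Transwell invasion with 0.2 mM compound. Invasion rate comes from counting cells on the underside of the Matrigel-coated porous membrane, relative to untreated control. Mean ± SD, n = 3.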

[14] = Toxicity in BALB/c mouse xenografted with mouse 4T1 cells assessed as induction of morphological lesions in heart at 10 mg/kg administered intratumorally and measured after 24 days by H and E staining based inverted optical microscopic method; format: organism-based; conditions: in vivo, other, 576 h
4T1 [15] = assay: Inhibition of cell migration in mouse 4T1 cells assessed as wound closure rate at 0.2 mM measured up to 36 hrs by inverted optical microscopic method based wound healing assay (reference value: 82%); format: functional; set-up: scale not given: the % may be the effect or the level left
4T1 [16] = assay: Induction of cell cycle arrest in mouse 4T1 cells assessed as accumulation at G0/G1 phase at 0.4 mM incubated for 24 hrs by PI staining based flow cytometric analysis (reference value: 37.78%); format: functional
4T1 [17] = assay: Induction of apoptosis in mouse 4T1 cells assessed as viable cells at 0.4 mM incubated for 24 hrs by Annexin V-FITC/PI based FACS analysis (reference value: 92.2%); format: functional; conditions: 4T1, 24 h, read-out: Activity
[18] = Toxicity in BALB/c mouse xenografted with mouse 4T1 cells assessed as change in serum creatinine level at 10 mg/kg administered intratumorally and measured after 24 days; format: organism-based; conditions: in vivo, other, 576 h
4T1 [19] = assay: Antitumour activity against mouse 4T1 cells xenografted in BALB/c mouse assessed as reduction in size of lung tumor metastatic nodules at 10 mg/kg administered intratumorally and measured after 24 days by H and E staining based inverted optical microscopic method; format: functional, organism-based; summary of the method: as §1
[20] = Toxicity in BALB/c mouse xenografted with mouse 4T1 cells assessed as induction of morphological lesions in liver at 10 mg/kg administered intratumorally and measured after 24 days by H and E staining based inverted optical microscopic method; format: organism-based; conditions: in vivo, other, 576 h
4T1 [21] = assay: Antitumour activity against mouse 4T1 cells xenografted in BALB/c mouse assessed as inhibition in tumor growth at 10 mg/kg administered intratumorally and measured every 3 days for 24 days; format: functional, organism-based
Summary of the method: (§3)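 BALB/c mice bearing subcutaneous 4T1 tumours received 6 doses of 10 mg/kg, with equal YSL-monomer molar amounts across compounds and saline as control. Tumour volume growth curves and body weights were tracked. Mean ± SD, n = 5.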

4T1 [22] = assay: Inhibition of metastasis in mouse 4T1 cells assessed as disruption in F-actin arrangement at 0.2 mM incubated for 24 hrs by Hoechst 33342 staining based confocal laser scanning microscopic method; format: functional, cell-based
Summary of the method: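 After 24 h at 0.2 mM, 4T1 cells were stained for F-actin with Alexa Fluor 488 phalloidin and for nuclei with Hoechst 33342, then imaged by fluorescence for cytoskeletal arrangement and cell morphology.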

4T1 [23] = assay: Induction of apoptosis in mouse 4T1 cells assessed as necrotic cells at 0.4 mM incubated for 24 hrs by Annexin V-FITC/PI based FACS analysis (reference value: 0.47%); format: functional
[24] = Toxicity in BALB/c mouse xenografted with mouse 4T1 cells assessed as change in body weight at 10 mg/kg administered intratumorally and measured after 24 days; format: organism-based; conditions: in vivo, other, 576 h; summary of the method: as §3
[25] = Stability in fetal bovine serum assessed as drug degradation measured for 12 hrs by RP-HPLC analysis; format: ADME, cell-free, Bos taurus; conditions: cattle, read-out: Drug degradation; summary of the method: as §2
4T1 [26] = assay: Inhibition of cell migration in mouse 4T1 cells assessed as migration frequency at 0.2 mM incubated for 24 hrs by crystal violet staining based transwell assay relative to control; format: functional; set-up: scale not given: the % may be the effect or the level left
Summary of the method: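 4T1 cells, Transwell migration with 24 h exposure to 0.2 mM. Migration rate comes from counting cells on the bottom of the porous membrane. Mean ± SD, n = 3.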

[27] = Toxicity in BALB/c mouse xenografted with mouse 4T1 cells assessed as induction of morphological lesions in kidney at 10 mg/kg administered intratumorally and measured after 24 days by H and E staining based inverted optical microscopic method; format: organism-based; conditions: in vivo, other, 576 h

With `COC(=O)[C@H](CC(C)C)NC(=O)[C@H](CO)NC(=O)[C@@H](N)Cc1ccc(O)cc1` (H-Tyr-Ser-Leu-OMe) the Activity (4T1 [1]) was 2%, the Activity (4T1 [2]) was 10.3% and the Activity (4T1 [3]) was “Active”. For the same compound, the Activity (4T1 [4]) was 42.35%, the Activity (4T1 [5]) was “inactive” and the Activity (4T1 [6]) was 48.48%. The metabolised at 4 h [7] was 60%, the Activity [8] was “Non-Toxic” and the Activity (Erythrocyte) was “Non-Toxic”. For the same compound, the Activity (4T1 [9]) was 0.88%, the Activity (4T1 [10]) was “Active” and the Activity (4T1 [11]) was “Active”. The Activity [12] was “Non-Toxic”, the inhibition at 200 µM (4T1 [13]) was 92% and the Activity [14] was “Non-Toxic”. The Activity (4T1 [15]) was 80%, the Activity (4T1 [16]) was 37.41% and the viability at 400 µM (4T1 [17]) was 87.6%. For the same compound, the Activity [18] was “Non-Toxic”, the Activity (4T1 [19]) was “Active” and the Activity [20] was “Non-Toxic”. The Activity (4T1 [21]) was “Active”, the “F-actin disruption (qualitative)” value (4T1 [22]) was “Active” and the Activity (4T1 [23]) was 1.23%. The Activity [24] was “Non-Toxic”, the metabolised at 12 h [25] was 100% and the Activity (4T1 [26]) was 82%. The Activity [27] was “Non-Toxic”.
